Most compounds without a hit are left out; they make up all but 2.1% or so of the library.
Runt-CBFb FRET: Runt domain-CBFb interaction inhibition; inhibition, % at 20 µM; AID 1496; Cerulean-Runt/Venus-CBFb FRET ratio 530/480, 1 h; actives 0.46% (n = 220,000); Q01196+Q13951;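 active means inhibition over about 50% at 20 µM in the single-dose screen, limit read from the data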;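 further: 0% = DMSO wells and 100% = excess unlabeled CBFb competitor control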
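test system = Cerulean-tagged RUNX1 Runt domain (FRET donor) fusion protein | reagent = Venus-CBFb binding partner, 100 nM | incubation = protein complex preformed 1 h, compound exposure 1 h, room temperature, dark | detection = FRET fluorescence | read-out basis = loss of energy transfer signal | controls = 5 µM unlabeled CBFb as full-inhibition high control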
p97 ATPase inh: blocks human p97 ATPase activity | P55072 | recombinant p97 ATPase, Kinase-Glo ATP luminescence, 3 h | inhibition, % at 8 µM | actives 0.42% (n = 220,000) | AID 1481; in the data active means inhibition above about 15%;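 further: 0% = DMSO vehicle and 100% = wells lacking enzyme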
Hck-Nef inh: inhibitors of human Hck kinase activated by Nef | inhibition, % at 20 µM | actives 0.68% (n = 220,000) | P08631 | AID 463187 | Recombinant Hck-YEEI plus Nef, Z-Lyte FRET kinase assay;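 active means Hck-Nef kinase inhibition above about 50%, limit read from the data; inactive means inhibition below that limit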;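 further: 0% = DMSO with Hck plus Nef and 100% = Hck alone without Nef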
Target sequence (P08631 whole entry, looked up): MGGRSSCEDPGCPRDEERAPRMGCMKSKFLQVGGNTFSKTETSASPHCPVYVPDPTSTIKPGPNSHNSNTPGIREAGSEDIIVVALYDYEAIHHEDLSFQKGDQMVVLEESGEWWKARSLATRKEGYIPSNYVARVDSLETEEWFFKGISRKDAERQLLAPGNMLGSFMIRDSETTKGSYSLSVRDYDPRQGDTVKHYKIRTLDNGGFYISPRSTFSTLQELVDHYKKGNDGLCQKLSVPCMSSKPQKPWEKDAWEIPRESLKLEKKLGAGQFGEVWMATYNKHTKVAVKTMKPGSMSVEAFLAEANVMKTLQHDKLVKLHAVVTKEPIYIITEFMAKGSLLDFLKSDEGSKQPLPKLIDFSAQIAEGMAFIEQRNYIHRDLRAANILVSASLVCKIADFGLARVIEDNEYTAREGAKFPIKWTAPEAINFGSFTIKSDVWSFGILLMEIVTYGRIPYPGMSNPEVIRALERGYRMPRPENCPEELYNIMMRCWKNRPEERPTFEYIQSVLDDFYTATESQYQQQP
Runt-SMMHC FRET: inhibitors of human RUNX1 Runt domain binding to CBFb-SMMHC | Cerulean-Runt/Venus-CBFb-SMMHC FRET ratio 530/480, 1 h | inhibition, % at 20 µM | actives 0.74% (n = 220,000) | AID 1434;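 active means mean inhibition across duplicate retests at 20 µM reaching about 50%, limit read from the data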;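 further: 0% = DMSO wells and 100% = wells with excess untagged CBFb-SMMHC; inhibitors lower the FRET ratio by blocking Runt binding to CBFb-SMMHC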
RanGTP-Imp inh: inhibitors of RanGTP-importin-beta interaction, primary screen, biochemical, FRET, CFP-Ran, YFP-importin-beta, homogeneous | cell-free CFP-Ran/YFP-importin-beta FRET ratio | inhibition, % (concentration not given with the values) | actives 1.1% (n = 300,000) | AID 2216;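 active means more than half of the replicate wells show a fall in the fluorescence ratio signal beyond about 16%, limit read from the data, passing the limit was not always enough; inconclusive means exactly half of the replicate wells pass the set limit; inactive means fewer than half of replicates pass the limit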;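 further: 0% = DMSO wells and 100% = Ran loaded with GDP instead of GTP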
TbHK1 inh: T. brucei hexokinase 1 inhibition; recombinant TbHK1, G6PDH-coupled NADH A340; AID 1430; inhibition, % at 10 µM; actives 0.11% (n = 220,000);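 active means inhibition of 50% or more in the single-dose primary screen; inactive means inhibition below 50%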
Hck Nef conf: Hck-Nef kinase inhibition, confirmation. shares compounds with Hck-Nef inh. actives 28% (n = 1,300). Recombinant Hck-YEEI:Nef, Z-Lyte FRET kinase assay. AID 463188. calls only at 10 µM;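 active means average inhibition of at least 50%, with Z-scores no higher than 3 in both the phospho-tyrosine peptide and fluorescence counterscreens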
* hit, by the source's call; i = inactive; ? = inconclusive; . = no result shown; + = active, no number.

SMILES	Runt-CBFb FRET	p97 ATPase inh	Hck-Nef inh	Runt-SMMHC FRET	RanGTP-Imp inh	TbHK1 inh	Hck Nef conf
COc1cc(/C=C2\SC(=N)N(c3ccc(F)cc3)C2=O)ccc1O	-36	2	77*	-82	-1	-19	i
O=C(N/N=C/c1ccc2c(c1)OCO2)c1ccccn1	1	-33	0	1	3	-47	.
c1ccc(COc2ccc(Nc3ncnc4nc[nH]c34)cc2)cc1	0	-3	69*	-3	-2	-6	+
C=CCNc1sc(C(=O)c2ccccc2)c(N)c1C#N	-14	4	2	-5	2	-17	.
Cc1cc2c(n1-c1ccc(Br)cc1)CC(C)(C)CC2=O	-3	-4	99*	1	1	11	i
O=C(CCCn1c(=S)[nH]c2cc3c(cc2c1=O)OCO3)N1CCc2ccccc2C1	1	-1	1	1	6	-4	.
N#Cc1ccc(Oc2cccc3cccnc23)c([N+](=O)[O-])c1	.	.	.	.	35*	.	.
O=S(=O)(c1cc(Cl)ccc1Cl)N1CCN(c2ccccn2)CC1	.	.	.	.	-1	.	.
CCOC(=O)c1cc2c(=O)n3cccc(C)c3nc2n(CC2CCCO2)c1=NC(C)=O (stereo unspecified)	.	-2	74*	.	22*	-11	i
COc1ccc(N=Cc2cc3c(cc2O)OC(N)=C(C#N)C3c2ccccc2)cc1 (stereo unspecified)	49	5	1	88*	10	-11	.
O=C(CN1CCN(c2ccccc2F)CC1)NC(=O)NCc1ccccc1	0	-2	6	2	-1	3	.
Cn1c(C(=O)N2CCN(C(=O)c3ccco3)CC2)cc2c(=O)n3ccccc3nc21	20	6	25	45	3	-22	.
